Screening data as filed in PubChem.
V-ATPase pHluor = alters yeast V-ATPase proton transport. S. cerevisiae, pHLuorin cytosolic pH fluorescence. response, % at 10 µM. actives 0.37% (n = 350,000). AID 504577; in the data active = response mostly above about 7.3%, no sharp cut-off; inactive = mostly below about 5.4%; also: actives read high
ARFGAP1 inhibitor = rat ARFGAP1 inhibition; Q62848; actives 0.26% (n = 360,000); Arfgap1-stimulated ARF1 GTP hydrolysis, GDP FP detection; inhibition, % at 16.5 µM;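 active = inhibition above a per-plate limit, mean inhibition of low control wells plus 3 SD, cut at about 25% in these data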;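 also: 0% = DMSO wells with enzyme and 100% = wells lacking Arfgap1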
Target sequence (Q62848 1-136 limits assumed): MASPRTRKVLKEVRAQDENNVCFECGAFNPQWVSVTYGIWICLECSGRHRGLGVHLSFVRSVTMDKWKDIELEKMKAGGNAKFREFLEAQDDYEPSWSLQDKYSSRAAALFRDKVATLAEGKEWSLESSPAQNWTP
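material = rat Arfgap1 catalytic domain, aa 1-136 | also added = human ARF1(Δ1-17)-GTP substrate | compound dosing = one concentration, 16.5 µM, DMSO 1.26% | times = GTP hydrolysis reaction 2 h at 25 °C | measured by = FP, GDP Alexa 633 tracer displaced from anti-GDP antibody, 620/688 nm | evaluation = percent inhibition of Arfgap1-stimulated GTP hydrolysis | replication = single well per compound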
ASAP1 inh = ASAP1 ArfGAP inhibition. Q9ULH1. ASAP1-stimulated ARF1 GTP hydrolysis, GDP FP detection. inhibition, % at 16.5 µM. actives 0.19% (n = 360,000). AID 624377; in the data active = inhibition above about 25%;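 also: 0% = vehicle with enzyme and substrate and 100% = no enzyme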
Target sequence (Q9ULH1 325-724 limits assumed): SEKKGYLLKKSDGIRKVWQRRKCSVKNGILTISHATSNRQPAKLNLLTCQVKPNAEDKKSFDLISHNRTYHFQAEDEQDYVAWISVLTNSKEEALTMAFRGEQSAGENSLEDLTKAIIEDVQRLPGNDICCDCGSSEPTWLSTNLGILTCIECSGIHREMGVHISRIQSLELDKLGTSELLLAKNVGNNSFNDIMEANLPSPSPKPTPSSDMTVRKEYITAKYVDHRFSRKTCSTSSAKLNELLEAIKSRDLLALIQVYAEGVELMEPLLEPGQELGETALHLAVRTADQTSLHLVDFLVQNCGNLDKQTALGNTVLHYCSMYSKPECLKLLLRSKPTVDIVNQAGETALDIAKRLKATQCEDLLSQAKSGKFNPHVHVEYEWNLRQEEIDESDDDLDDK
NRP1-CendR mod = NRP-1/CendR interaction modulation; O14786; FAM-RPARPAR peptide binding to NRP-1, fluorescence polarization; inhibition, % at 25 µM; actives 0.85% (n = 360,000);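 active = inhibition or corrected inhibition above about 18%, plus a signal ratio from 0.5 to 1.5, limit read from the data, passing the limit was not always enough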
Exocytosis inh = blocks lytic granule exocytosis; TALL-104 LAMP-1 surface exposure, flow cytometry; cells stimulated with thapsigargin and PMA; inhibition, % at 10 µM; actives 0.66% (n = 360,000);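 active = inhibition above about 55%, limit read from the data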
Starred values were filed as active, the others as inactive. In the library only some 2.2% were active in any assay of this set; here they are far more common.

For CN(C)CCCN(C(=O)c1ccc([N+](=O)[O-])s1)c1nc2cc3c(cc2s1)OCCO3 the results were V-ATPase pHluor 0, ARFGAP1 inhibitor 3, ASAP1 inh 17, NRP1-CendR mod 18 and Exocytosis inh 6.
Screening CCN1C(=O)N(C(C)=O)[C@H]2C[C@H](C(=O)N3CCCC3)[C@H](C)[C@H](c3ccccc3)C[C@H]21 returned ARFGAP1 inhibitor -11 and ASAP1 inh -4.
For O=C1/C(=C\c2cc(Cl)c(O)c(Cl)c2)SC(=S)N1Cc1ccccc1 the results were V-ATPase pHluor 97*, ARFGAP1 inhibitor 13, ASAP1 inh 7, NRP1-CendR mod 146 and Exocytosis inh -6.
`CC1(C)CC(=O)/C(=C\c2cccc([N+](=O)[O-])c2)C(C)(C)N1` gave V-ATPase pHluor -2, ARFGAP1 inhibitor 1, ASAP1 inh 2, NRP1-CendR mod 31* and Exocytosis inh -1.
Cc1[nH]nc(N=CC2=C(O)CC(c3ccco3)CC2=O)c1-c1ccc(Cl)cc1 (configuration not stated) was read as V-ATPase pHluor 3, ARFGAP1 inhibitor 1, ASAP1 inh 10, NRP1-CendR mod -12 and Exocytosis inh 98*.
For CC(=O)Nc1ccc(CNc2ncnc3ccc(-c4c(C)noc4C)cc23)cc1 the results were V-ATPase pHluor -1, ARFGAP1 inhibitor 2, ASAP1 inh 19, NRP1-CendR mod 36* and Exocytosis inh 2.
For COc1ccc(C(=O)NC(=O)Nc2ncccc2C)cc1 the results were V-ATPase pHluor 6, ARFGAP1 inhibitor -3, ASAP1 inh -2, NRP1-CendR mod 31* and Exocytosis inh 1.
CC1CCc2cc(F)ccc2N1C(=O)CCC(=O)O (configuration not stated) was read as V-ATPase pHluor 0, ARFGAP1 inhibitor -13, ASAP1 inh -3, NRP1-CendR mod 25* and Exocytosis inh 0.
CCCN(Cc1ccccc1)C(=S)Nc1ccc(SC(F)F)cc1 was read as V-ATPase pHluor 4, ARFGAP1 inhibitor 12, ASAP1 inh -4, NRP1-CendR mod -7 and Exocytosis inh 90*.
CCOc1ccc(S(=O)(=O)N2CCC(C(N)=O)CC2)c2ccccc12 was read as V-ATPase pHluor 22*, ARFGAP1 inhibitor 11, ASAP1 inh -7, NRP1-CendR mod -5 and Exocytosis inh 1.
For Cc1ccc2oc(=O)n(CCCOc3ccccc3C)c2c1 the results were V-ATPase pHluor 0, ARFGAP1 inhibitor -12, ASAP1 inh -9, NRP1-CendR mod 0 and Exocytosis inh 1.
Screening COc1ccc(CNC(=O)C2CCC(=O)N(C3CCCCCC3)C2)c(OC)c1 (configuration not stated) returned ARFGAP1 inhibitor 1, ASAP1 inh 7, NRP1-CendR mod -10 and Exocytosis inh -4.
Screening CCn1c(=O)n(CC(=O)NCC2CCCO2)c(=O)c2c3c(sc21)COC(C)(C)C3 (configuration not stated) returned V-ATPase pHluor -1, ARFGAP1 inhibitor 4, ASAP1 inh 7, NRP1-CendR mod -2 and Exocytosis inh 2.
For CC(C)C[C@@]12C(=O)N(c3cccc(F)c3)C(=O)N1[C@H](c1ccc(Br)cc1)[C@@H]1C(=O)N(C(C)(C)C)C(=O)[C@@H]12 the results were V-ATPase pHluor 2, ARFGAP1 inhibitor 0, ASAP1 inh 6, NRP1-CendR mod 12 and Exocytosis inh 77*.
Screening Cc1cccc(Oc2sc(C(=O)c3ccccc3)c(N)c2C#N)c1 returned V-ATPase pHluor -1, ARFGAP1 inhibitor 8, ASAP1 inh -12, NRP1-CendR mod 31* and Exocytosis inh 22.
For O=C(Cc1c(Cl)cccc1Cl)OCC(=O)N1CCc2ccccc2C1 the results were V-ATPase pHluor 1, ARFGAP1 inhibitor -10, ASAP1 inh -3, NRP1-CendR mod 3 and Exocytosis inh -5.
Screening COc1ccc(CNC(=O)Cn2ccc(NC(=O)OCc3ccccc3)nc2=O)cc1 returned V-ATPase pHluor -1, ARFGAP1 inhibitor 2, ASAP1 inh 8, NRP1-CendR mod 38* and Exocytosis inh 2.
CC(C)(CNC(=O)c1cc(Cl)c(O)c(Cl)c1)N1CCCCC1 was read as V-ATPase pHluor -5, ARFGAP1 inhibitor -5, ASAP1 inh 5, NRP1-CendR mod 7 and Exocytosis inh -12.
COC(=O)CCC(=O)OC1(C)C(=O)C=C2C=C(C3CC3)N(CCCOC(C)C)C=C2C1=O (configuration not stated) was read as V-ATPase pHluor -3, NRP1-CendR mod 20 and Exocytosis inh 33.
CCCCn1nc2cc(C(=O)NCc3cc(C(F)(F)F)cc(C(F)(F)F)c3)ccc2c1OC was read as V-ATPase pHluor -2, ARFGAP1 inhibitor 4, ASAP1 inh 0, NRP1-CendR mod 27* and Exocytosis inh -8.
Screening O=C(CSc1nnc(-c2ccc(O)cc2)n1Cc1ccco1)c1cccs1 returned V-ATPase pHluor -4, ARFGAP1 inhibitor -11, ASAP1 inh -5, NRP1-CendR mod -9 and Exocytosis inh -5.
For CC(C)(C)C1CCC(OCC(O)CN2CCN(c3ccccn3)CC2)CC1 (configuration not stated) the results were V-ATPase pHluor 5, ARFGAP1 inhibitor 2, ASAP1 inh 13, NRP1-CendR mod 14 and Exocytosis inh -1.
`Cc1ccc(S(=O)(=O)N2CCOC2CNC(=O)C(=O)NCc2ccc(Cl)cc2)cc1` (configuration not stated) gave V-ATPase pHluor -2, ARFGAP1 inhibitor 14, ASAP1 inh -5, NRP1-CendR mod 0 and Exocytosis inh -1.
COc1ccc(/C=C2\CCC/C(=C\C=N\N(C)C)C2=O)cc1 was read as V-ATPase pHluor -3, ARFGAP1 inhibitor 5, ASAP1 inh -4, NRP1-CendR mod -94 and Exocytosis inh 37.
For Cn1cc(CC(=O)Nc2ccc(Nc3cccnc3)cc2)c2ccccc21 the results were ARFGAP1 inhibitor 9 and ASAP1 inh 6.
Screening C[C@]12Cc3ccccc3C1CC1=N[C@@H](C3CCCCC3)O[C@@]13C[C@@H]2C(=O)N3C1CCN(Cc2ccccc2)CC1 (some centres not stated) returned ARFGAP1 inhibitor 1 and ASAP1 inh 3.
`COc1ccc(NC(=O)c2ccco2)cn1` gave V-ATPase pHluor -2, ARFGAP1 inhibitor 2, ASAP1 inh 10, NRP1-CendR mod 26* and Exocytosis inh 14.
`COc1cc([N+](=O)[O-])cc(/C=N/NC(=O)C(C)Nc2cccc3ccccc23)c1O` (configuration not stated) gave V-ATPase pHluor 1, ARFGAP1 inhibitor -3, ASAP1 inh -7, NRP1-CendR mod 32* and Exocytosis inh 6.
